MT stabilize HCS = stabilizes microtubules in HeLa cells | % tubulin-high responders, % at 10 µM | actives 0.83% (n = 200,000) | HeLa tubulin immunostaining HCS, 24 h; share of cells brighter than vehicle mean+2SD;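 active means plate Z-score above 3 for both tubulin-high and condensed-nucleus cell shares, with cell loss under 80%, at 10 µM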;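 further: anti alpha tubulin signal scored within the nucleus-defined area of each cell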
Dynein transport = blocks dynein driven cargo transport along microtubules | actives 0.47% (n = 220,000) | z-score, hits read low | AID 1381 | 3617.4 mouse cells, GR-EGFP nuclear translocation imaging; test concentration mostly 20 µM; stimulated with dexamethasone, 1 µM; stronger effect = lower value;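 active means plate z-score of nuclear minus cytoplasmic receptor signal below a set negative limit, without overly bright fluorescence or cell loss, cut at about -3.5 in these data, passing the limit was not always enough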;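 further: z-score of nuclear minus cytoplasmic ring GR-EGFP intensity difference per well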
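Also added – dexamethasone, 1.0 µM final · Buffer or medium – tet-free, stripped-serum medium · Schedule – induction 48 h, compound 1 h, agonist 30 min · Detection – formaldehyde fixation, Hoechst nuclear stain, 10x automated fluorescence imaging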
b-catenin transl = modulators of beta-catenin nuclear translocation; nuclear translocation activity, % at 5 µM; HeLa beta-catenin nuclear translocation, immunofluorescence imaging; actives 0.3% (n = 190,000);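 active means nuclear translocation activity above 50% at 5 µM, with a well cell count of 50 or more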;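 further: per-cell ratio of nuclear to cytoplasmic median beta-catenin stain intensity; plate controls were DMSO negative control for no effect and GSK-3 inhibitor IX positive control for full effect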
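System: HeLa cells, endogenous beta-catenin; compound dosing: 5 µM primary single dose, 0.1% DMSO, 0.02–20 µM confirmation series; incubation: 24 h compound exposure at 37°C, 5% CO2; signal: beta-catenin immunofluorescence imaging with DAPI; evaluation: % activation, nuclear-to-cytoplasmic median beta-catenin signal ratio per cell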
Hsp70 act = Hsp70 transcriptional activation, primary screen | HeLa Hsp70 promoter luciferase reporter, luminescence; scaled: vehicle 0, proteasome-inhibitor control 100% | activation, % at 10 µM | actives 0.04% (n = 200,000) | AID 1203;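 active means activation above the mean across all tested compounds plus 3 SD, cutoff set per campaign, cut at about 5.5% in these data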;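 further: 100% = MG132 at 30 µM as the positive control and 0% = DMSO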
Autophagy mod = alters autophagy in cells. actives 0.98% (n = 190,000). calls only at 10 µM (by protocol). MEF GFP-LC3 puncta imaging; test concentration mostly 10 µM;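 active means percentage of spot-positive cells more than 3 SD above its plate mean, without a fluorescence outlier flag or 80% toxicity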;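 further: spot-positive cell cutoff set from DMSO-treated cells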
* = called active by the depositor; i = inactive; ? = inconclusive; · = no result shown; + = active, no number. In the library only some 2.1% were active in any assay of this set; here they are far more common.

SMILES | MT stabilize HCS | Dynein transport | b-catenin transl | Hsp70 act | Autophagy mod
CCN(CC)C1=CC2=CC(=C(C#N)C#N)CCC2CC1 (stereo not drawn) | 2.1 | -2.72 | -0.1 | -0.5 | i
CCCNC(=S)N1CCC(C(=O)c2ccc(OC)cc2)CC1 | 2.1 | 0.135 | · | -0.5 | i
O=C(CN1C(=O)S/C(=C\c2ccc(Cl)cc2)C1=O)NNC(=O)c1ccccc1O | 3.5 | -0.961 | -0.1 | -0.3 | i
COc1ccc(/C=C/C(=O)c2ccc(Cl)s2)cc1O | 1.8 | -3.79* | · | 0.4 | i
COc1cccc(C2=NOC(C(=O)NCc3ccc(F)cc3)C2)c1 (stereo not drawn) | 6.0 | -0.327 | 5.9 | -0.1 | i
Cc1sc(NC(=O)Cn2[nH]c(=O)c3ccccc3c2=O)nc1-c1ccccc1 | 3.6 | 0.751 | 1.9 | -0.5 | i
CC1(C)CC(=O)C2=C(C1)NC(=O)CC2c1cc(F)ccc1F (stereo not drawn) | 1.2 | -0.509 | -0.1 | -0.6 | i
N=c1c2c(-c3ccccc3)c(-c3ccccc3)n(Cc3ccco3)c2ncn1CCCn1ccnc1 | 3.1 | -0.286 | 4.9 | 0.2 | i
N=C1C(c2ccccc2)=C(O)CN1CCCO | 4.4 | 0.995 | -2.6 | 0.1 | i
O=C(CSc1c(F)c(F)cc(F)c1F)Nc1ccc(C2SCCS2)cc1 | · | 0.135 | 2.9 | · | ·
Cc1ccc2c(c1)C=CC(C#N)N2C(=O)c1ccccc1 (stereo not drawn) | 33.3* | -0.91 | 56.3* | -0.3 | i
CC(=O)NC(=S)Nc1ccc(S(=O)(=O)N(C)Cc2ccccc2)cc1 | 1.3 | -0.556 | 0.6 | -0.3 | i
CN(C)c1ccc(/C=C/C=C2/SC(=S)N(c3ccccc3)C2=O)cc1 | 27.6 | -2.47 | · | -0.3 | +
COc1ccc2c(c1)NC(c1cc(Cl)cc(Cl)c1O)c1cccn1-2 (stereo not drawn) | 2.4 | -0.47 | 1.7 | -0.3 | +
CCc1ccc(-c2cc(C(F)(F)F)n3nc(C(=O)Nc4c(C)nn(Cc5ccccc5Cl)c4C)cc3n2)s1 | 2.2 | 0.445 | -0.4 | -0.1 | +
Cc1ccc(-c2c(C)sc3ncn(CC(=O)N4CCOCC4)c(=O)c23)cc1C | · | -0.273 | 3.4 | · | ·
COc1ccc(-n2c(-c3ccc(Br)cc3)c[n+]3c2CCc2ccccc2-3)cc1 | 2.1 | -0.108 | -0.7 | -0.5 | i
COc1ccc(N2CCN(C(=O)Cn3cnc4c(cnn4-c4ccc(C)cc4)c3=O)CC2)cc1 | 3.8 | 2.58 | -0.2 | -0.1 | +
CC(=O)N(Cc1ccc(Br)cc1)c1cccc(C)c1C | 16.1 | -0.326 | 51.8* | -0.1 | i
O=c1nc2ccccc2c2n1CC(CN1CCN(C(c3ccccc3)c3ccccc3)CC1)N2 (stereo not drawn) | 3.2 | 0.0289 | -0.6 | -0.4 | i
COC(=O)c1c(C)oc2ccc(N(C(=O)c3ccncc3)S(=O)(=O)c3ccc4ccccc4c3)cc12 | 27.3* | 0.157 | -0.6 | -0.3 | i
CCOC(=O)C1C(c2cccnc2)NC(=O)NC1(O)C(F)(F)F (stereo not drawn) | 17.4* | -0.999 | -2.5 | 0.0 | i
O=C1N/C(=C/c2ccc(Br)s2)C(=O)N1c1ccccc1 | 1.7 | -0.368 | 0.4 | -0.4 | +
COc1cc(OC)c(NC(C)C(=O)N2CCCC2)cc1Cl (stereo not drawn) | 3.5 | -0.306 | -1.3 | 0.5 | i
CCCSc1nc2c(cnn2-c2ccc(C)c(C)c2)c(=O)[nH]1 | 7.1 | 0.0155 | · | -0.2 | i
SMILES | MT stabilize HCS | Dynein transport | b-catenin transl | Hsp70 act | Autophagy mod
Cn1c(CNC(=O)c2ccc(F)cc2)nc2ccccc21 | 2.3 | -0.58 | -0.8 | -0.3 | i
CC(NCc1ccc(S(N)(=O)=O)cc1)C(=O)Nc1cccc(Cl)c1 (stereo not drawn) | · | 0.164 | 0.8 | · | ·
COCCCNC(=O)c1cc2c(=O)n(C)c3ccccc3c2n1C | 13.3* | -0.408 | · | -0.2 | i
COCCNC(=O)c1cc2c(=O)n(C)c3ccccc3c2n1C | 4.6 | -0.282 | · | 2.1 | i
CN1CCN(c2ccc([N+](=O)[O-])cc2C(=O)N2CCOCC2)CC1 | 2.8 | 0.779 | -0.4 | -0.4 | i
COc1ccc(-c2[nH]ncc2CN(Cc2nccn2C)C(C)C)c(F)c1 | 2.6 | 1.35 | 1.5 | -0.1 | i
N#CC1=C(N)Oc2ccc3ccccc3c2C1c1cccnc1 (stereo not drawn) | 16.0* | 1.77 | -1.5 | 0.1 | i
COc1cc(C2Nc3ccc4ncccc4c3C3=C2C(=O)CCC3)cc(OC)c1O (stereo not drawn) | 47.5* | -0.194 | 0.0 | -0.5 | i
O=C(/C=C/c1cccs1)N1CCC2(CC1)Oc1ccc(Cl)cc1C(=O)C21CC(c2cccnc2)=NO1 (stereo not drawn) | · | -0.331 | 52.4* | · | ·
CCCSc1nc(C)nc2c1c(=O)n(C)c(=O)n2C | 5.4 | -0.537 | 1.3 | 0.2 | +
CC(OC(=O)c1oc2ccccc2c1COc1ccccc1)C(=O)NC(N)=O (stereo not drawn) | 5.3 | 0.62 | -0.9 | -0.3 | +
COc1ccc2c(C)cc(SCC(=O)N3CCOCC3)nc2c1 | 3.1 | 0.0937 | -3.6 | -0.3 | i
CN1CC=C2C(C#N)=C(N)C(C#N)(C#N)C(c3cccc(Cl)c3Cl)C2C1 (stereo not drawn) | 3.2 | -1.88 | 1.2 | -0.2 | +
Cc1nn(-c2ccc([N+](=O)[O-])cc2)c2c1C(c1cccc(Br)c1)N1C(=N2)C(=O)Nc2ccccc21 (stereo not drawn) | 2.5 | 0.0892 | 0.1 | 0.0 | +
O=C1CC(c2ccccc2)CC2=C1C=Nc1ccccc1N2 (stereo not drawn) | 20.7* | -1.49 | 4.2 | -0.1 | i
CCOC(=O)c1c(C)c(C(=O)Nc2cc(OC)ccc2OC)c(C)n1CC | 24.8* | -0.159 | 3.3 | 0.0 | i
Cc1c(C(=O)NCc2ccccn2)sc2nc(-c3ccc(F)cc3)cn12 | 3.3 | 0.133 | · | -0.2 | i
C/C(CC(=O)Nc1ccc([N+](=O)[O-])cc1)=N/NC(=O)C1CC12CCC2 (stereo not drawn) | 4.4 | 0.565 | -0.2 | 0.1 | i
Cc1ccc(C(=O)NC(=S)Nc2ccc(-c3ccc(CO)o3)cc2)cc1 | 8.2 | -0.142 | -1.7 | -0.2 | i
CCc1ccc(-c2cc(C(F)(F)F)n3nc(C(=O)Nc4cnn(Cc5ccccc5C)c4)cc3n2)s1 | i | -0.0856 | · | -0.6 | ?
CS(=O)(=O)N1CCN(C(=O)COc2ccc3ccccc3c2)CC1 | · | 1.17 | -0.9 | · | ·
CCOC(=O)c1c(C)[nH]c(C(=O)N/N=C/c2ccc(Br)cc2)c1C | 7.6 | 0.0382 | 121.3* | 0.1 | i
Cc1ccnc(NC(=O)/C=C/c2cccs2)c1 | 14.2* | 1.14 | 2.3 | -0.2 | i
C/C=C/C(=O)OCC(=O)Nc1ccc(SC(F)F)cc1 | 6.9 | 0.0443 | -2.4 | 0.1 | i
O=C(NC1CCCC1)c1cnn2c(C(F)(F)F)cc(-c3ccc4c(c3)OCO4)nc12 | 9.7 | 0.578 | · | -0.5 | +
COc1cc(NC(=O)COc2ccc(Cl)cc2)ccc1-c1cc2ccccc2oc1=O | 23.7* | -0.604 | -1.1 | -0.2 | i
COc1ccccc1C(=O)N=Nc1c(O)[nH]c2ccc([N+](=O)[O-])cc12 | 3.5 | 0.565 | -2.1 | -0.3 | +
CC1CCN(C(=O)CSc2ccc(-c3ccccc3)nn2)CC1 | 2.2 | -0.751 | -1.3 | -0.2 | i
CCN(CC(=O)Nc1ccccc1OC)CC(=O)Nc1ccccc1C(F)(F)F | 17.8* | 0.453 | 3.7 | -0.1 | i

Screening results as filed in PubChem.
